In one assay the test system is Escherichia coli. The experiment in a line: Antimicrobial activity against Escherichia coli ATCC 25922 after 24 hrs by serial dilution method. It is filed as functional. As to conditions: for MIC: ATCC 25922, 24 h. The gist of the method: (§1)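 Serial broth dilution in 96-well microtiter plates. Compounds and controls are dissolved in DMSO as stock. Bacteria are grown overnight at 37 °C, then diluted to 10^6 cfu/mL. E. coli and S. aureus are grown in Luria–Bertani broth. P. multocida and E. rhusiopathiae are grown in trypticase soy broth with 10% calf serum. Plates are incubated at 37 °C for 24 h and read at 630 nm.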

The subject of the next assay is Staphylococcus aureus. The experiment in a line: Antimicrobial activity against Staphylococcus aureus subsp. aureus Rosenbach ATCC 25923 after 24 hrs by serial dilution method. Format: functional. The following applies: for MIC: Rosenbach ATCC 25923, 24 h. A digest of the protocol:
as §1

A further assay relates to SGC-7901. Kind of assay: Cytotoxicity against human SGC7901 cells after 6 days by MTT assay. The following applies: for IC50: SGC-7901, 144 h. It is filed as functional, cell-based. A digest of the protocol: (§2)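 HepG-2 and SGC7901 cells; growth inhibition read by MTT method, with 5-fluorouracil as positive control.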
(In general: Tetrazolium dyes change colour on reduction, which living cells bring about.)

Another assay has as its system OS-RC-2. Kind of assay: Cytotoxicity against human OS-RC2 cells after 72 hrs by CCK8 assay. It is filed as functional, cell-based. As to conditions: for IC50: OS-RC-2, 72 h. The gist of the method:
(§3)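 Renal cancer lines ACHN, 786-O and OS-RC-2; cell viability read by CCK-8 assay, with sorafenib as positive control.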

In another assay the test system is ACHN. The experiment in a line: Cytotoxicity against human ACHN cells after 72 hrs by CCK8 assay. Format: functional, cell-based. The gist of the method: as §3
The subject of the next assay is Pasteurella multocida. The experiment in a line: Antimicrobial activity against Pasteurella multocida subsp. multocida ATCC 43137 after 24 hrs by serial dilution method. Format: functional. The following applies: for MIC: ATCC 43137, 24 h. The gist of the method:
as §1

The test system of a further assay is HepG2. The experiment in a line: Cytotoxicity against human HepG2 cells after 6 days by MTT assay. As to conditions: for IC50: HepG2, 144 h. Format: functional, cell-based. The gist of the method: as §2
The subject of the next assay is 786-0. Kind of assay: Cytotoxicity against human 786-O cells after 72 hrs by CCK8 assay. Format: functional, cell-based. The following applies: for IC50: 786-0, 72 h. A digest of the protocol: as §3
Assay [1] relates to Erysipelothrix rhusiopathiae. Kind of assay: Antimicrobial activity against Erysipelothrix rhusiopathiae ATCC 19414 after 24 hrs by serial dilution method. It is filed as functional. As to conditions: for MIC: ATCC 19414, 24 h. The gist of the method:
as §1

≈ marks a conversion by molar mass, not a printed value. Calls of active or inactive are those of the source. The rule behind the calls is not given here.

Consider `CN[C@@H]1[C@H](O[C@H]2[C@H](O[C@H]3[C@H](O)[C@@H](O)[C@H](N=C(N)N)[C@@H](O)[C@@H]3N=C(N)N)O[C@@H](C)[C@]2(O)C=O)O[C@@H](CO)[C@H](O)[C@H]1O` [STREPTOMYCIN], for which the MIC (commonly the lowest concentration found to suppress growth) against Escherichia coli is 25 µg/mL (≈ 43 µM).
On to `C=C(C=O)[C@]1(O)C[C@@]2(C)C(=CC1=O)C=C[C@H](OC(=O)/C=C/C(C)=C/[C@@H](C)CC)[C@@H]2C`, for which the MIC in the assay on Staphylococcus aureus was 1.5 µg/mL (≈ 3.64 µM); with Pasteurella multocida, 13 µg/mL (≈ 31.5 µM); in the assay on Escherichia coli, more than 100 µg/mL; in [1] it was 13 µg/mL (≈ 31.5 µM). Also, the IC50 (commonly the point on the concentration scale where inhibition reaches its midpoint) is 1.4 µM in the assay on SGC-7901; 3.7 µM in the assay on OS-RC-2; 4.3 µM in the assay with ACHN; 1.4 µM with HepG2; 2.5 µM in the assay with 786-0.
With `CC[C@@H]1OC(=O)c2cc(O)ccc21`, the MIC (in the assay on Staphylococcus aureus; with Pasteurella multocida; against Escherichia coli; in assay [1]) was more than 100 µg/mL each time. Also, the IC50 in the assay with SGC-7901, in the assay with OS-RC-2, in the assay with ACHN, in the assay with HepG2 and with 786-0 was more than 50 µM in each case.
`CC1(C)S[C@@H]2[C@H](NC(=O)Cc3ccccc3)C(=O)N2[C@H]1C(=O)O` [PENICILLIN G]: the MIC (in the assay with Staphylococcus aureus; with Pasteurella multocida; in assay [1]) was 13 µg/mL (≈ 38.9 µM) in each case.
Regarding `C=C(CO)[C@]1(O)C[C@@]2(C)C(=CC1=O)C=CC[C@@H]2C`, the MIC (in the assay on Staphylococcus aureus; against Pasteurella multocida; in the assay on Escherichia coli; in assay [1]) was more than 100 µg/mL in each case. Also, the IC50 in the assay on SGC-7901, with OS-RC-2, in the assay on ACHN, in the assay with HepG2 and in the assay on 786-0 was more than 50 µM throughout.
As for `Cc1cc(=O)c2c(C)cc(O)cc2o1`, the result in the assay on Staphylococcus aureus, in the assay with SGC-7901, in the assay with OS-RC-2, with ACHN, with Pasteurella multocida and in the assay on HepG2 was inactive. Also, the result (in the assay with 786-0; in the assay with Escherichia coli; in assay [1]) was inactive.
For the compound `CC[C@@H]1OC(=O)c2c1ccc(O)c2O`, the MIC (in the assay with Staphylococcus aureus; in the assay with Pasteurella multocida; in the assay with Escherichia coli; in assay [1]) was more than 100 µg/mL throughout. Moreover, the IC50 in the assay with SGC-7901, in the assay on OS-RC-2, in the assay with ACHN, with HepG2 and with 786-0 was more than 50 µM throughout.
For the compound `O=c1[nH]cc(F)c(=O)[nH]1` [FLUOROURACIL], the IC50 in the assay on SGC-7901 and in the assay with HepG2 was 12 µM each time.
On to `CC[C@@H]1OC(=O)c2cc(O)c(O)cc21`, for which the MIC (against Staphylococcus aureus; against Pasteurella multocida; in the assay with Escherichia coli; in assay [1]) was more than 100 µg/mL throughout. The IC50 in the assay on SGC-7901 was more than 50 µM; with OS-RC-2, more than 50 µM; in the assay on ACHN, 34 µM; in the assay on HepG2 it was more than 50 µM; in the assay on 786-0 it was 28 µM.
With `CNC(=O)c1cc(Oc2ccc(NC(=O)Nc3ccc(Cl)c(C(F)(F)F)c3)cc2)ccn1` [SORAFENIB], the figures for the IC50 in the assay on OS-RC-2, with ACHN and with 786-0 were 15 µM, 3.5 µM and 5.3 µM, respectively.
For `Cc1cc(O)c2c(c1)C(=O)c1cc(O)cc(O)c1C2=O` [EMODIN], the MIC in the assay on Staphylococcus aureus is 100 µg/mL (≈ 370 µM); in the assay with Pasteurella multocida it was more than 100 µg/mL; in the assay on Escherichia coli it was more than 100 µg/mL; in [1], more than 100 µg/mL. For the same compound, the values for the IC50 in the assay on SGC-7901 and with HepG2 were 5.6 µM and 1.7 µM, respectively.
On to `COC(=O)[C@]12Oc3cc(C)c(-c4ccc(O)c5c4O[C@@]4(C(=O)OC)C(=C(O)C[C@@H](C)[C@H]4O)C5=O)c(O)c3C(=O)C1=C(O)CC[C@H]2O`, for which the MIC is 50 µg/mL (≈ 78.3 µM) in the assay on Staphylococcus aureus, 13 µg/mL (≈ 20.4 µM) with Pasteurella multocida, more than 100 µg/mL with Escherichia coli and 25 µg/mL (≈ 39.1 µM) in assay [1]. The IC50 in the assay on SGC-7901 was more than 50 µM; with OS-RC-2, more than 50 µM; with ACHN, more than 50 µM; in the assay with HepG2, more than 50 µM; with 786-0 it was 46 µM.

Values taken from ChEMBL document CHEMBL4145582, “Cytotoxic and Antibacterial Eremophilane Sesquiterpenes from the Marine-Derived Fungus Cochliobolus lunatus SCSIO41401” (J Nat Prod, 2018).
